Measured values: ChEMBL document CHEMBL1140861, “Short antisense oligonucleotides with novel 2'-4' conformationaly restricted nucleoside analogues show improved potency without increased toxicity in animals” (J Med Chem, 2009)
Calls of active or inactive are those of the source. No cut-off for these calls is given here.

How the values were obtained:
Mus musculus [1] = experiment: Hepatotoxicity in BALB/c mouse assessed as increase in liver ALT level at 35 mg/kg, ip after 72 hrs; assay type: toxicity, organism-based; set-up: dose 35 mg/kg, route intraperitoneal; conditions: in vivo
Summary of the method: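 Single ip injection of 35 mg/kg ASO into male Balb/c mice, 6 weeks old, n = 4 per group, saline control; sacrificed 72 h after dosing and ALT recorded; ANOVA with Tukey's post hoc test.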

Mus musculus [2] = experiment: Toxicity in BALB/c mouse assessed as reduction in body weight at 0.5 mg/kg, ip administered twice a week for 3 weeks measured after 72 hrs of last dose; assay type: organism-based; set-up: dose 0.5 mg/kg, route intraperitoneal; conditions: in vivo
Summary of the method: (§1)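 Male Balb/c mice, 6 weeks old, dosed ip twice weekly for 3 weeks at 0.5, 1.5, 4.7 and 15 mg/kg (two ASOs) or 0.7, 2.3, 7.2 and 23 mg/kg (MOE control); sacrificed 72 h after last dose; ALT, liver PTEN mRNA, liver and spleen weights and body weight gain assessed; ED50 derived; errors as sd.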

Mus musculus [3] = experiment: Hepatotoxicity in BALB/c mouse assessed as increase in liver ALT level at 0.5 mg/kg, ip administered twice a week for 3 weeks measured after 72 hrs of last dose; assay type: toxicity, organism-based; set-up: dose 0.5 mg/kg, route intraperitoneal; conditions: in vivo; summary of the method: as §1
Mus musculus [4] = experiment: Toxicity in BALB/c mouse assessed as reduction in body weight at 15 mg/kg, ip administered twice a week for 3 weeks measured after 72 hrs of last dose; assay type: organism-based; set-up: dose 15 mg/kg, route intraperitoneal; conditions: in vivo; summary of the method: as §1
Mus musculus [5] = experiment: Toxicity in BALB/c mouse assessed as reduction in body weight at 1.5 mg/kg, ip administered twice a week for 3 weeks measured after 72 hrs of last dose; assay type: organism-based; set-up: dose 1.5 mg/kg, route intraperitoneal; conditions: in vivo; summary of the method: as §1
Mus musculus [6] = experiment: Reduction of PTEN mRNA level in ip dosed BALB/c mouse liver after 72 hrs; assay type: functional
Mus musculus [7] = experiment: Hepatotoxicity in BALB/c mouse assessed as increase in liver ALT level at 1.5 mg/kg, ip administered twice a week for 3 weeks measured after 72 hrs of last dose; assay type: toxicity, organism-based; set-up: dose 1.5 mg/kg, route intraperitoneal; conditions: in vivo; summary of the method: as §1
Mus musculus [8] = experiment: Metabolic stability in BALB/c mouse liver assessed as antisense oligonucleotide level at 18 mg/kg; assay type: ADME, organism-based; set-up: dose 18 mg/kg; conditions: in vivo
Mus musculus [9] = experiment: Toxicity in BALB/c mouse assessed as reduction in body weight at 4.7 mg/kg, ip administered twice a week for 3 weeks measured after 72 hrs of last dose; assay type: organism-based; set-up: dose 4.7 mg/kg, route intraperitoneal; conditions: in vivo; summary of the method: as §1
Mus musculus [10] = experiment: Hepatotoxicity in BALB/c mouse assessed as increase in liver ALT level at 4.7 mg/kg, ip administered twice a week for 3 weeks measured after 72 hrs of last dose; assay type: toxicity, organism-based; set-up: dose 4.7 mg/kg, route intraperitoneal; conditions: in vivo; summary of the method: as §1
Mus musculus [11] = species on record: Mus musculus; experiment: Binding affinity to mouse PTEN mRNA assessed as melting temperature
Summary of the method: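 Tm of ASO–RNA duplex, i.e. melting temperature of the ASO hybridised to its complementary RNA.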

Mus musculus [12] = experiment: Hepatotoxicity in BALB/c mouse assessed as increase in liver ALT level at 15 mg/kg, ip administered twice a week for 3 weeks measured after 72 hrs of last dose; assay type: toxicity, organism-based; set-up: dose 15 mg/kg, route intraperitoneal; conditions: in vivo; summary of the method: as §1
bEND = experiment: Reduction in mouse PTEN mRNA level expressed in mouse bEND cells; assay type: functional, cell-based
Summary of the method: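 bEND mouse brain endothelial cells transfected with ASO using lipofectin; PTEN mRNA reduction measured over a dose range; IC50 taken from dose-response curves.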

Mus musculus [13] = experiment: Reduction of PTEN level in ip dosed BALB/c mouse liver at 37 mg/kg by Western blot analysis; assay type: functional, organism-based; set-up: dose 37 mg/kg
Homo sapiens = experiment: Decrease in low density lipoprotein cholesterol level in normal human at 50 to 400 […] by standard enzyme-based colorimetric assay; assay type: functional, organism-based; set-up: scale not given: the % may be the effect or the level left

## COC[C@H]1O[C@H]2[C@H](n3ccc(=O)[nH]c3=O)O[C@]1(COP(O)(=S)O[C@H]1[C@H]3O[C@H](COC)[C@]1(COP(O)(=S)OC[C@H]1O[C@@H](n4cnc5c(N)ncnc54)[C@H](O)[C@@H]1OP(O)(=S)OC[C@H]1O[C@@H](n4cc(C)c(=O)[nH]c4=O)[C@H](O)[C@@H]1OP(O)(=S)OC[C@H]1O[C@@H](n4cnc5c(=O)[nH]c(N)nc54)[C@H](O)[C@@H]1OP(O)(=S)OC[C@H]1O[C@@H](n4cnc5c(=O)[nH]c(N)nc54)[C@H](O)[C@@H]1OP(O)(=S)OC[C@H]1O[C@@H](n4ccc(N)nc4=O)[C@H](O)[C@@H]1OP(O)(=S)OC[C@H]1O[C@@H](n4cc(C)c(=O)[nH]c4=O)[C@H](O)[C@@H]1OP(O)(=S)OC[C@H]1O[C@@H](n4cnc5c(=O)[nH]c(N)nc54)[C@H](O)[C@@H]1OP(O)(=S)OC[C@H]1O[C@@H](n4ccc(N)nc4=O)[C@H](O)[C@@H]1OP(O)(=S)OC[C@H]1O[C@@H](n4cnc5c(N)ncnc54)[C@H](O)[C@@H]1OP(O)(=S)OC[C@H]1O[C@@H](n4cnc5c(=O)[nH]c(N)nc54)[C@H](O)[C@@H]1OP(O)(=S)OC[C@]14O[C@@H](n5ccc(N)nc5=O)[C@H](O[C@@H]1COC)[C@@H]4OP(O)(=S)OC[C@]14O[C@@H](n5ccc(=O)[nH]c5=O)[C@H](O[C@@H]1COC)[C@@H]4O)O[C@H]3n1ccc(N)nc1=O)[C@H]2O (some centres undefined)
Mus musculus [1]
  Activity: Non-toxic

## Cc1cn([C@@H]2O[C@@]3(COP(O)(=S)O[C@H]4[C@H]5O[C@H](C)[C@]4(COP(O)(=S)O[C@H]4C[C@H](n6cc(C)c(=O)[nH]c6=O)O[C@@H]4COP(O)(=S)O[C@H]4[C@@H](O)[C@H](n6cnc7c6N=CNC7N)O[C@@H]4COP(O)(=S)O[C@H]4[C@@H](O)[C@H](n6cnc7c(=O)[nH]c(N)nc76)O[C@@H]4COP(O)(=S)O[C@H]4[C@@H](O)[C@H](n6ccc(N)nc6=O)O[C@@H]4COP(O)(=S)O[C@H]4[C@@H](O)[C@H](n6cnc7c(N)ncnc76)O[C@@H]4COP(O)(=S)O[C@H]4[C@@H](O)[C@H](n6ccc(N)nc6=O)O[C@@H]4COP(O)(=S)O[C@H]4[C@@H](O)[C@H](n6cc(C)c(=O)[nH]c6=O)O[C@@H]4COP(O)(=S)O[C@H]4[C@@H](O)[C@H](n6cnc7c(=O)[nH]c(N)nc76)O[C@@H]4COP(O)(=S)O[C@H]4[C@@H](O)[C@H](n6cnc7c(=O)[nH]c(N)nc76)O[C@@H]4COP(O)(=S)O[C@H]4[C@@H](O)[C@H](n6ccc(N)nc6=O)O[C@@H]4COP(O)(=S)O[C@H]4[C@H]6O[C@H](C)[C@]4(COP(O)(=S)O[C@H]4[C@H]7O[C@H](C)[C@]4(CO)O[C@H]7n4ccc(=O)[nH]c4=O)O[C@H]6n4cc(C)c(N)nc4=O)O[C@H]5n4ccc(=O)[nH]c4=O)[C@@H](C)O[C@@H]2[C@@H]3O)c(=O)nc1N (some centres undefined)
Mus musculus [2]
  Activity: Toxic
Mus musculus [3]
  Activity: Toxic
Mus musculus [4]
  Activity: Toxic
Mus musculus [5]
  Activity: Toxic
Mus musculus [6]
  ED50: 13 mg/kg
Mus musculus [7]
  Activity: Toxic
Mus musculus [8]
  Stability: 25 µg/g
Mus musculus [9]
  Activity: Toxic
Mus musculus [10]
  Activity: Toxic
Mus musculus [11]
  Tm: 58.9 °C
Mus musculus [12]
  Activity: Toxic
bEND
  IC50: 10.3 nM
Mus musculus [13]
  Activity: Active

## COC[C@@H]1O[C@H]2[C@H](n3cc(C)c(N)nc3=O)O[C@]1(COP(O)(=S)O[C@H]1[C@H]3O[C@@H](COC)[C@]1(COP(O)(=S)O[C@H]1C[C@H](n4cc(C)c(=O)[nH]c4=O)O[C@@H]1COP(O)(=S)O[C@H]1[C@@H](O)[C@H](n4cnc5c4N=CNC5N)O[C@@H]1COP(O)(=S)O[C@H]1[C@@H](O)[C@H](n4cnc5c(=O)[nH]c(N)nc54)O[C@@H]1COP(O)(=S)O[C@H]1[C@@H](O)[C@H](n4ccc(N)nc4=O)O[C@@H]1COP(O)(=S)O[C@H]1[C@@H](O)[C@H](n4cnc5c(N)ncnc54)O[C@@H]1COP(O)(=S)O[C@H]1[C@@H](O)[C@H](n4ccc(N)nc4=O)O[C@@H]1COP(O)(=S)O[C@H]1[C@@H](O)[C@H](n4cc(C)c(=O)[nH]c4=O)O[C@@H]1COP(O)(=S)O[C@H]1[C@@H](O)[C@H](n4cnc5c(=O)[nH]c(N)nc54)O[C@@H]1COP(O)(=S)O[C@H]1[C@@H](O)[C@H](n4cnc5c(=O)[nH]c(N)nc54)O[C@@H]1COP(O)(=S)O[C@H]1[C@@H](O)[C@H](n4ccc(N)nc4=O)O[C@@H]1COP(O)(=S)O[C@H]1[C@H]4O[C@@H](COC)[C@]1(COP(O)(=S)O[C@H]1[C@H]5O[C@@H](COC)[C@]1(CO)O[C@H]5n1ccc(=O)[nH]c1=O)O[C@H]4n1cc(C)c(N)nc1=O)O[C@H]3n1ccc(=O)[nH]c1=O)[C@H]2O (some centres undefined)
Mus musculus [6]
  ED50: 25 mg/kg
Mus musculus [11]
  Tm: 57.6 °C
bEND
  IC50: 5 nM

## COC[C@@H]1O[C@H]2[C@H](n3ccc(=O)[nH]c3=O)O[C@]1(COP(O)(=S)O[C@@H]1[C@H]3O[C@H](COC)[C@]1(COP(O)(=S)OC[C@H]1O[C@@H](n4cnc5c(N)ncnc54)[C@H](O)[C@@H]1OP(O)(=S)OC[C@H]1O[C@@H](n4cc(C)c(=O)[nH]c4=O)[C@H](O)[C@@H]1OP(O)(=S)OC[C@H]1O[C@@H](n4cnc5c(=O)[nH]c(N)nc54)[C@H](O)[C@@H]1OP(O)(=S)OC[C@H]1O[C@@H](n4cnc5c(=O)[nH]c(N)nc54)[C@H](O)[C@@H]1OP(O)(=S)OC[C@H]1O[C@@H](n4ccc(N)nc4=O)[C@H](O)[C@@H]1OP(O)(=S)OC[C@H]1O[C@@H](n4cc(C)c(=O)[nH]c4=O)[C@H](O)[C@@H]1OP(O)(=S)OC[C@H]1O[C@@H](n4cnc5c(=O)[nH]c(N)nc54)[C@H](O)[C@@H]1OP(O)(=S)OC[C@H]1O[C@@H](n4ccc(N)nc4=O)[C@H](O)[C@@H]1OP(O)(=S)OC[C@H]1O[C@@H](n4cnc5c(N)ncnc54)[C@H](O)[C@@H]1OP(O)(=S)OC[C@H]1O[C@@H](n4cnc5c(=O)[nH]c(N)nc54)[C@H](O)[C@@H]1OP(O)(=S)OC[C@]14O[C@@H](n5ccc(N)nc5=O)[C@H](O[C@H]1COC)[C@@H]4OP(O)(=S)OC[C@]14O[C@@H](n5ccc(=O)[nH]c5=O)[C@H](O[C@H]1COC)[C@@H]4O)O[C@H]3n1ccc(N)nc1=O)[C@H]2O (some centres undefined)
Mus musculus [1]
  Activity: Non-toxic

## COCCO[C@@H]1[C@H](SP(=O)(O)OC[C@H]2O[C@@H](n3cc(C)c(=O)[nH]c3=O)[C@H](OCCOC)[C@@H]2SP(=O)(O)OC[C@H]2O[C@@H](n3cc(C)c(N)nc3=O)[C@H](OCCOC)[C@@H]2SP(=O)(O)OC[C@H]2O[C@@H](n3cnc4c(N)ncnc43)C[C@@H]2SP(=O)(O)OC[C@H]2O[C@@H](n3cnc4c(=O)[nH]c(N)nc43)C[C@@H]2SP(=O)(O)OC[C@H]2O[C@@H](n3cc(C)c(=O)[nH]c3=O)C[C@@H]2SP(=O)(O)OC[C@H]2O[C@@H](n3cc(C)c(N)nc3=O)C[C@@H]2SP(=O)(O)OC[C@H]2O[C@@H](n3cc(C)c(=O)[nH]c3=O)C[C@@H]2SP(=O)(O)OC[C@H]2O[C@@H](n3cnc4c(=O)[nH]c(N)nc43)C[C@@H]2SP(=O)(O)OC[C@H]2O[C@@H](n3cc(C)c(N)nc3=O)C[C@@H]2SP(=O)(O)OC[C@H]2O[C@@H](n3cc(C)c(=O)[nH]c3=O)C[C@@H]2SP(=O)(O)OC[C@H]2O[C@@H](n3cc(C)c(=O)[nH]c3=O)C[C@@H]2SP(=O)(O)OC[C@H]2O[C@@H](n3cc(C)c(N)nc3=O)C[C@@H]2SP(=O)(O)OC[C@H]2O[C@@H](n3cnc4c(=O)[nH]c(N)nc43)[C@H](OCCOC)[C@@H]2SP(=O)(O)OC[C@@H]2O[C@H](n3cc(C)c(N)nc3=O)[C@@H](OCCOC)[C@H]2SP(=O)(O)OC[C@@H]2O[C@H](n3cnc4c(N)ncnc43)[C@@H](OCCOC)[C@H]2SP(=O)(O)OC[C@@H]2O[C@H](n3cc(C)c(N)nc3=O)[C@@H](OCCOC)[C@H]2SP(=O)(O)OC[C@@H]2O[C@H](n3cc(C)c(N)nc3=O)[C@@H](OCCOC)[C@H]2O)[C@@H](COP(=O)(O)S[C@H]2[C@@H](OCCOC)[C@H](n3cc(C)c(N)nc3=O)O[C@@H]2COP(=O)(O)S[C@H]2[C@@H](OCCOC)[C@H](n3cnc4c(=O)[nH]c(N)nc43)O[C@@H]2CO)O[C@H]1n1cc(C)c(N)nc1=O
Homo sapiens
  Activity: 6%
